Laboratory results as given in ChEMBL document CHEMBL1641463, “Discovery of a series of potent arylthiadiazole H(3) antagonists” (Bioorg Med Chem Lett, 2011).

Legend:
Histamine H3 receptor = Histamine H3 receptor (Homo sapiens, UniProt Q9Y5N1); assay: Displacement of [3H]-N-alpha-methylhistamine from human recombinant histamine H3 receptor expressed in HEK cells after 30 mins by scintillation counting; assay type: cell-based, HEK293
Outline: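 P2 membrane pellet from HEK cells expressing recombinant human H3, 3 µg protein per well, in 50 mM Tris–HCl pH 7.4 with 1 nM [3H]N-methylhistamine (82 Ci/mmol). Compound tested at half-log steps across five orders of magnitude. Nonspecific binding defined with 10^-5 M thioperamide. 30 min at 30 °C, then filtration on 0.3% PEI-soaked GF/B filters, three buffer rinses, scintillation counting. Ki from nonlinear least-squares curve fit.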

[1] = AUC (0 to 6 hrs) in rat at 10 mg/kg, po; assay type: ADME, organism-based; set-up: time < 6 hr, dose 10 mg/kg, route oral; details: plasma
Outline: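 Rat exposure measured after a 10 mg/kg oral dose; AUC taken over 0–6 h, in ng·h/ml.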

[2] = Drug level in mouse brain at 10 mg/kg, po after 4 hrs; assay type: ADME, organism-based; set-up: dose 10 mg/kg, route oral; details: read-out: Drug uptake
Outline: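 Mouse brain concentration measured 4 h after a 10 mg/kg oral dose, in ng/g.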

[3] = target: Histamine H3 receptor (Mus musculus) (UniProt P58406); assay: Displacement of [3H]-N-alpha-methylhistamine from histamine H3 receptor in […] mouse cortex after 4 hrs by scintillation counting
Outline: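 Ex vivo binding in cortex dissected from individual ICR mice, read at 4 h. Cortex homogenized in ice-cold 50 mM Na2HPO4–KH2PO4 pH 6.8 and frozen at −80 °C for at least 12 h; protein measured by BCA. Homogenate incubated 30 min at room temperature with 1 nM [3H]N-methylhistamine and 0.1% BSA; thioperamide defines nonspecific binding. Quadruplicates, filtered on PEI-presoaked GF/B; specific = total − nonspecific.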

Cytochrome P450 3A4 = Cytochrome P450 3A4 (Homo sapiens, UniProt P08684); assay: Inhibition of CYP3A4; assay type: ADME
Outline: (§1)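 CYP3A4, 2D6 and 2C9 inhibition tested under both pre-incubation and co-incubation conditions.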

Cytochrome P450 2D6 = Cytochrome P450 2D6 (Homo sapiens, UniProt P10635); assay: Inhibition of CYP2D6; assay type: ADME; outline: as §1
Cytochrome P450 2C9 = Cytochrome P450 2C9 (Homo sapiens, UniProt P11712); assay: Inhibition of CYP2C9; assay type: ADME; outline: as §1
Sequence of Cytochrome P450 2C9 (P11712 whole entry): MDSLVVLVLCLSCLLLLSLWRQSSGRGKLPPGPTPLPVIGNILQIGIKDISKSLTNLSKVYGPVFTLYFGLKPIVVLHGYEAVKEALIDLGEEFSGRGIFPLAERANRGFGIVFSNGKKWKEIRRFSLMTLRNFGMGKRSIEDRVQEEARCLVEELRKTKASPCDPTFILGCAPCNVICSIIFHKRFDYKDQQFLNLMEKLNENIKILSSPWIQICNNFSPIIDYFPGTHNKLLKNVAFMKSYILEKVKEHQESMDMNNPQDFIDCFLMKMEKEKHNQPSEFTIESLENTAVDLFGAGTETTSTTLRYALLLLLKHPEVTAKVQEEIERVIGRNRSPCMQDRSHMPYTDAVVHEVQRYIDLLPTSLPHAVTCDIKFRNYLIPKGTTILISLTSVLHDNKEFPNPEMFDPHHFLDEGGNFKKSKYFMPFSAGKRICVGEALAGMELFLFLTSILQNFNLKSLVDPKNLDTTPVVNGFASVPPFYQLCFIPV

Sequence of Cytochrome P450 3A4 (P08684 whole entry): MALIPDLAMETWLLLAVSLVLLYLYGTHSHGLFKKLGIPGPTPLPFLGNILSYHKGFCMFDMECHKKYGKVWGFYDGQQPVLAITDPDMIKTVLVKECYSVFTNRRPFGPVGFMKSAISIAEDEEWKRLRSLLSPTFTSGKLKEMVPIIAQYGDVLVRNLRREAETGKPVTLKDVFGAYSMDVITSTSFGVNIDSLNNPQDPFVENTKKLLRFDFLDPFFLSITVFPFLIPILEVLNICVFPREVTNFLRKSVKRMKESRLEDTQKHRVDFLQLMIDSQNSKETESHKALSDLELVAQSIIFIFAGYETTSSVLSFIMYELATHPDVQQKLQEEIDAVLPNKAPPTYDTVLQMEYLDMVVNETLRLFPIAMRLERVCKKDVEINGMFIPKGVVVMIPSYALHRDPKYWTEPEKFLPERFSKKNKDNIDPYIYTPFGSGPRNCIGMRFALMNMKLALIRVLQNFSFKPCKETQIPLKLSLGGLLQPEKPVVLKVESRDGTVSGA
Sequence of Histamine H3 receptor (Q9Y5N1 whole entry): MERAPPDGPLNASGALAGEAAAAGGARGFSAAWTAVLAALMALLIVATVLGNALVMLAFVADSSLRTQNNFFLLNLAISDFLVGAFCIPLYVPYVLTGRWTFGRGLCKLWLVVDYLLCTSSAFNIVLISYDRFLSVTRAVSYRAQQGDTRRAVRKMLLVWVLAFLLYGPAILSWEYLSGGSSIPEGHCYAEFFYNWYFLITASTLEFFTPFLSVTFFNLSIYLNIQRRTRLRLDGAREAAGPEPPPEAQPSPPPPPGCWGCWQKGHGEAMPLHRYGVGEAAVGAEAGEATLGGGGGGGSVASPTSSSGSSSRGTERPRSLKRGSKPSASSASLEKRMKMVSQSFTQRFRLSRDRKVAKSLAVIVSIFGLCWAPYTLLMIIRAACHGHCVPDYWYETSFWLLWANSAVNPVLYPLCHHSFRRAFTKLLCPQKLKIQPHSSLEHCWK
Sequence of Cytochrome P450 2D6 (P10635 whole entry): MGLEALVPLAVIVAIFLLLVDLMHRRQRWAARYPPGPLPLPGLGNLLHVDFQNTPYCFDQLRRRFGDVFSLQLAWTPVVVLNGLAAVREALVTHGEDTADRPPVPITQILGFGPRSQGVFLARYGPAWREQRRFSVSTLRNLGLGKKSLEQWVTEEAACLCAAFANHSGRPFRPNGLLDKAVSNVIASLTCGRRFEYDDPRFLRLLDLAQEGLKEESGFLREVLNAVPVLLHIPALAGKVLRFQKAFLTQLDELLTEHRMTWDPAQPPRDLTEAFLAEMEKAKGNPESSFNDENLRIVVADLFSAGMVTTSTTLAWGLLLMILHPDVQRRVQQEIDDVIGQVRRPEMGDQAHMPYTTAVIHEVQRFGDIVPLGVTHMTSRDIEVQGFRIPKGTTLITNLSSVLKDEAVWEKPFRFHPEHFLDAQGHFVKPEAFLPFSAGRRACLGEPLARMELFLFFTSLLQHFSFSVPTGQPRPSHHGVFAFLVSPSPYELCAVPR
Sequence of Histamine H3 receptor (Mus musculus) (P58406 whole entry): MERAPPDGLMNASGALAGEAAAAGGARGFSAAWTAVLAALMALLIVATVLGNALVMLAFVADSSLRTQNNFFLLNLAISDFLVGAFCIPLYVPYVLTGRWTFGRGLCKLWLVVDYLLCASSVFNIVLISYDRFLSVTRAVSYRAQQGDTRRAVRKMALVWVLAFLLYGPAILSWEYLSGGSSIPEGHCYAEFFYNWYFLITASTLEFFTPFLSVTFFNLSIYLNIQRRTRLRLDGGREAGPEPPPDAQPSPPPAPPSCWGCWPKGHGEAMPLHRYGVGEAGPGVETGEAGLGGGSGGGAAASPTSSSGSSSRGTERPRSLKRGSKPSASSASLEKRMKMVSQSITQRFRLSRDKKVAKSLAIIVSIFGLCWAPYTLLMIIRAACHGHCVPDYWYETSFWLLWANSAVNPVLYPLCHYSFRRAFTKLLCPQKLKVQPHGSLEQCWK

Row | SMILES | Ki (Histamine H3 receptor) | also measured
1 | c1ccc(-c2nnc(N3CCC(N4CCCCC4)CC3)s2)nc1 | 30 nM | 
2 | Fc1cccc(-c2nnc(N3CCC(N4CCCCC4)CC3)s2)c1 | 62 nM | 
3 | Fc1ccccc1-c1nnc(N2CCC(N3CCCCC3)CC2)s1 | 36 nM | 
4 | COc1ccc(-c2nnc(N3CCC(N4CCCC4)CC3)s2)cc1 | 601 nM | 
5 | COc1cc(Cl)cc(-c2nnc(N3CCC(N4CCCCC4)CC3)s2)c1 | 12 nM | AUC(0-t) at 6 h [1]: 379 ng·h/mL; concentration at 4 h [2]: 9030 ng/g; Activity [3]: 90%; INH (Cytochrome P450 3A4): > 20 µM; INH (Cytochrome P450 2D6): > 20 µM; INH (Cytochrome P450 2C9): > 20 µM
6 | CC(=O)c1ccccc1-c1nnc(N2CCC(N3CCCCC3)CC2)s1 | 8.4 nM | 
7 | COc1cc(OC)cc(-c2nnc(N3CCC(N4CCCCC4)CC3)s2)c1 | 15 nM | 
8 | N#Cc1cccc(-c2nnc(N3CCC(N4CCCCC4)CC3)s2)c1 | 42.6 nM | 
9 | Clc1ccccc1-c1nnc(N2CCC(N3CCCCC3)CC2)s1 | 69 nM | 
10 | Clc1cccc(-c2nnc(N3CCC(N4CCCCC4)CC3)s2)c1 | 49 nM | 
11 | N#Cc1ccc(-c2nnc(N3CCC(N4CCCCC4)CC3)s2)cc1 | 36.4 nM | 
12 | c1ccc(-c2nnc(N3CCC(N4CCCCC4)CC3)s2)cc1 | 80.1 nM | 
13 | CC(=O)c1cccc(-c2nnc(N3CCC(N4CCCCC4)CC3)s2)c1 | 4 nM | 
14 | CC(=O)c1ccc(-c2nnc(N3CCC(N4CCCCC4)CC3)s2)cc1 | 65 nM | 
15 | O=C(Nc1nnc(N2CCC(N3CCCCC3)CC2)s1)NC1CCCC1 | 48.6 nM | INH (Cytochrome P450 3A4): > 20 µM; INH (Cytochrome P450 2D6): > 20 µM; INH (Cytochrome P450 2C9): > 20 µM
16 | Fc1ccc(-c2nnc(N3CCC(N4CCCCC4)CC3)s2)cc1 | 39 nM | 
17 | c1cnc(-c2nnc(N3CCC(N4CCCCC4)CC3)s2)nc1 | 103 nM | 
18 | COc1ccc(-c2nnc(N3CCC(N4CCCCC4)CC3)s2)cc1 | 40.1 nM | 

Row | SMILES | Ki (Histamine H3 receptor) | also measured
19 | Cc1cccc(-c2nnc(N3CCC(N4CCCCC4)CC3)s2)n1 | 6.1 nM | 
20 | N#Cc1cc(C#N)cc(-c2nnc(N3CCC(N4CCCCC4)CC3)s2)c1 | 23 nM | 
21 | COc1cccc(-c2nnc(N3CCC(N4CCCCC4)CC3)s2)c1 | 31.9 nM | 
22 | CCN1CCN(c2nnc(-c3ccc(OC)cc3)s2)CC1 | 162 nM | 
23 | Cc1ccccc1-c1nnc(N2CCC(N3CCCCC3)CC2)s1 | 36 nM | 
24 | COc1ccc(-c2nnc(N3CCN(C4CCCC4)CC3)s2)cc1 | 182 nM | 
25 | COc1cc(F)cc(-c2nnc(N3CCC(N4CCCCC4)CC3)s2)c1 | 16 nM | 
26 | Clc1ccc(-c2nnc(N3CCC(N4CCCCC4)CC3)s2)cc1 | 161 nM | 
27 | Fc1cc(F)cc(-c2nnc(N3CCC(N4CCCCC4)CC3)s2)c1 | 50 nM | 
28 | COc1ccc(-c2nnc(N3CCN4CCCC4C3)s2)cc1 (stereo not given) | 653 nM | 
29 | COc1ncc(-c2nnc(N3CCC(N4CCCCC4)CC3)s2)s1 | 28 nM | 
30 | COc1ccccc1-c1nnc(N2CCC(N3CCCCC3)CC2)s1 | 40 nM | 
31 | COc1cc(C#N)cc(-c2nnc(N3CCC(N4CCCCC4)CC3)s2)c1 | 12 nM | 
32 | Cc1cccc(-c2nnc(N3CCC(N4CCCCC4)CC3)s2)c1 | 60 nM | 
33 | c1n[nH]cc1-c1nnc(N2CCC(N3CCCCC3)CC2)s1 | 192 nM | 
34 | Cc1ccc(-c2nnc(N3CCC(N4CCCCC4)CC3)s2)cc1 | 163 nM | 
35 | COc1cccc(-c2nnc(N3CCC(N4CCCCC4)CC3)s2)n1 | 3.5 nM | concentration at 4 h [2]: 1530 ng/g; Activity [3]: 74%; INH (Cytochrome P450 3A4): > 20 µM; INH (Cytochrome P450 2D6): > 20 µM; INH (Cytochrome P450 2C9): > 20 µM
36 | Clc1cc(Cl)cc(-c2nnc(N3CCC(N4CCCCC4)CC3)s2)c1 | 72 nM | 
